High-throughput results deposited in PubChem by several laboratories.
Only some compounds are listed: those with a hit (about 12% of all), similar ones and a draw of the others.
WT yeast gro inh: growth inhibition of WT strain, primary screen, mitochondrial fusion inhibitor project, WT and mutant strains, chemical genetic | 190,000 compounds, 2.1% hits | mitochondrial fusion phenotypic screen | inhibition, % at 10 µM | AID 1362, 2008; in the data active = inhibition above about 58%; tested in S. cerevisiae
ROMK primary: ROMK potassium channel modulators, primary screen, cell-based, thallium flux, MLSMR library | ATP-sensitive inward rectifier potassium channel 1 (Homo sapiens), P48048 | Tet-inducible ROMK, thallium flux fluorescence; actives lie on both sides | B-score at 10 µM | 130,000 compounds, 2% hits;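 active = signal ratio slope over the read window, or its plate-corrected B-score, at least 3 SD from the plate mean, either direction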;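 note: B-score of the F/F0 ratio slope over 7 to 12 s after thallium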
Diaphorase inh: diaphorase inhibitors and chemical oxidizers, primary screen, counter-screen for diaphorase-coupled primary assays, biochemical, uHTS, resorufin fluorescence. diaphorase resazurin-to-resorufin fluorescence, NADH, 16 min; bacterial (C. kluyveri) enzyme, not human. inhibition, % at 20 µM. 190,000 compounds, 0.69% hits. AID 1217, 2008;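 active = primary screen inhibition at 20 µM above a set limit, cut at about 50% in these data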;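 note: plate controls were DMSO with full reaction for no effect and wells lacking NADH for full effect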
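System: Diaphorase enzyme from Clostridium kluyveri | Amount: Enzyme working solution with 0.14 U/mL diaphorase | Benchmarks: No-NADH positive control and DMSO neutral control | Signal: Fluorescence of resorufin formed from resazurin, Ex 544/Em 590 nm | Schedule: 16-min room-temperature incubation before reading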
KCC2 mod: KCC2 cotransporter modulators, thallium flux, primary screen, cell-based, HEK293 KCC2, FluoZin-2 fluorescence, MLSMR. KCC2 cells, thallium flux FluoZin-2 fluorescence. B-score of Tl+ flux slope (higher = more flux/activation; lower = inhibition) at 10 µM. AID 1456, 2008. Solute carrier family 12 member 5 (Homo sapiens), Q9H2X9. 190,000 compounds, 2.2% hits;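 active = thallium flux slope and its plate-corrected score both differing from the plate sample mean at a set confidence after two filtering rounds, in either direction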;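 note: slope of fluorescence scaled to starting intensity during 10 to 20 s after thallium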
Target sequence (Q9H2X9 whole entry, looked up): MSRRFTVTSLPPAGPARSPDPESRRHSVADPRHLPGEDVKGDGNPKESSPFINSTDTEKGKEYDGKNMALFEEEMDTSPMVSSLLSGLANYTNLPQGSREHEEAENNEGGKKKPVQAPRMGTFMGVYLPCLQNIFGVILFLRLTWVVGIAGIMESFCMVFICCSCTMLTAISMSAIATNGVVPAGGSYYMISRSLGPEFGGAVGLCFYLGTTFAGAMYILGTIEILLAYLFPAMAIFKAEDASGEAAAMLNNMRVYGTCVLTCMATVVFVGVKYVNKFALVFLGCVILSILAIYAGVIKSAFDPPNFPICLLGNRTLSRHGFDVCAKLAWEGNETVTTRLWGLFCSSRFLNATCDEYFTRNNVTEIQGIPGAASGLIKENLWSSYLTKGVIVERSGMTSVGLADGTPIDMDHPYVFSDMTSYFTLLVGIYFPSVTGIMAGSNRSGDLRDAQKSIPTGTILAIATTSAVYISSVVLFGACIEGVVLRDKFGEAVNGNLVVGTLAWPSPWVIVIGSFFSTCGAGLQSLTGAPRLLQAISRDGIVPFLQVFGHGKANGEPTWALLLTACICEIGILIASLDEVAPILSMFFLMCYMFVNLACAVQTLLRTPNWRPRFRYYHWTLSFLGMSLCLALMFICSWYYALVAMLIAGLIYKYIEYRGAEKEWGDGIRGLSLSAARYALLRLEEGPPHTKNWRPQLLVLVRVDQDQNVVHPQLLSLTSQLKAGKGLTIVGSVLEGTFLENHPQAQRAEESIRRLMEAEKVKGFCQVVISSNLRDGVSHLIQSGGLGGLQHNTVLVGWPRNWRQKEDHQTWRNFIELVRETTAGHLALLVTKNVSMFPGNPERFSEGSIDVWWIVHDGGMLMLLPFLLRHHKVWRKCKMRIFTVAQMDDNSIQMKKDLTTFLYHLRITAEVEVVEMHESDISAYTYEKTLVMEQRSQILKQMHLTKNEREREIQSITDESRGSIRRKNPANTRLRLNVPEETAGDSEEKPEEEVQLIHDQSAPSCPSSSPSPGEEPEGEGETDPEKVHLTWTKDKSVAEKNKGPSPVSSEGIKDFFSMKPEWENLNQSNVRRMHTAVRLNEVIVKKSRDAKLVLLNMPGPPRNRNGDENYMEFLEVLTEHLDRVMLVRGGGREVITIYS
Lmaj promast: Leishmania major promastigote growth inhibition, primary screen; inhibition, % at 10 µM; AID 1063, 2008; Leishmania major promastigotes, resazurin fluorescence viability; 200,000 compounds, 9% hits; in the data active = inhibition above about 50%;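 note: promastigotes grown with compound for 44 hours at 28 °C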
Diaph act CS: compounds boosting diaphorase resazurin reduction – biochemical, uHTS, resorufin fluorescence, counter-screen for diaphorase-coupled primary assays, primary screen; Diaphorase/resazurin coupled assay, 16 min; active compounds read high; 1 = vehicle wells, 0 = NADH-free wells; activation factor at 20 µM; 190,000 compounds, 0.005% hits; AID 1229, 2008;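 active = diaphorase activity raised at least twofold by the compound at 20 µM; inactive = activation factor below 2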
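Assay system: bacterial diaphorase enzyme (C. kluyveri) / Input: enzyme 0.07 U/mL final / Medium: 50 mM HEPES pH 7.4 with 4.542 mM MgCl2, 0.005% Tween 20 / Doses: single compound dose of 20 µM, 1% DMSO final / Incubation: 16 min enzyme reaction, ambient temperature / Signal: fluorescence, excitation 544 nm and emission 590 nm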
ROMK retest: ROMK channel modulator hit retest, confirmation, cell-based, thallium flux, duplicate, resupplied hits; shares compounds with ROMK primary; AID 1917, 2009; 3,000 compounds, 54% hits; fluorescence ratio; active compounds read low; normalized thallium flux (F/F0 slope) at 10 µM;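 active = Flux at 10 µM at least 3 SD below or above vehicle control mean in one or both replicates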
* hit, by the source's call.

What do the screens show for `C=CC1CN(CC(=O)OC)S(=O)(=O)c2ccccc21` (stereo not given)?
KCC2 mod: 0.791; ROMK retest: 0.0741

Results for COc1ccc2oc(=O)c(-c3nc(C)cs3)cc2c1 ?
WT yeast gro inh: 3.6; ROMK primary: -5.14*; Diaphorase inh: 32.4; KCC2 mod: -0.132; Lmaj promast: -3.6; Diaph act CS: 0.7; ROMK retest: 0.0723

What do the screens show for `COc1ccc(S(=O)(=O)N(CC(=O)NCCC(C)C)c2ccccc2)cc1OC`?
WT yeast gro inh: 18.2; ROMK primary: -0.0428; Diaphorase inh: 5.9; KCC2 mod: -0.0481; Lmaj promast: 2.7; Diaph act CS: 0.9

Results for CCOC(=O)Cn1c(=N)n(CCOc2ccc3ccccc3c2)c2ccccc21 ?
WT yeast gro inh: 16.8; ROMK primary: -4.17*; Diaphorase inh: 14.1; Lmaj promast: 15.1; Diaph act CS: 0.9; ROMK retest: 0.0561*

How did CCOC(=O)Cn1c(=N)n(CCOc2ccc(OC)cc2)c2ccccc21 do in these assays?
WT yeast gro inh: 5.1; ROMK primary: -2.62*; Diaphorase inh: 7.6; KCC2 mod: -0.0934; Lmaj promast: -0.9; Diaph act CS: 0.9; ROMK retest: 0.0601*

How did CCn1c(NCc2cc(Cl)ccc2O)nc2ccccc21 do in these assays?
KCC2 mod: -2.51

What do the screens show for `COC(=O)c1cccnc1NC(=S)NNC(=O)c1ccccc1`?
WT yeast gro inh: 8.5; ROMK primary: 2.21*; Diaphorase inh: 3.2; KCC2 mod: 0.16; Lmaj promast: -5.0; Diaph act CS: 1; ROMK retest: 0.0743

What do the screens show for `CC(/C=N/NC(=O)c1ccc2nc(C)[nH]c2c1)=C\c1ccccc1`?
WT yeast gro inh: 11.0; Diaphorase inh: 12.4; KCC2 mod: -0.166; Lmaj promast: 18.8; Diaph act CS: 0.9

How did Cc1nc(N)nc(N)c1/C=C/C(C)(C)c1ccc(Cl)cc1 do in these assays?
WT yeast gro inh: 69.2*; ROMK primary: -3.82*; Diaphorase inh: -17.6; KCC2 mod: -0.469; Lmaj promast: 100.4*; Diaph act CS: 1.2; ROMK retest: 0.0639*

Results for O=C(COc1ccc(Cl)cc1)NNC(=O)CSc1nncs1 ?
WT yeast gro inh: -33.4; ROMK primary: 0.311; Diaphorase inh: 1.3; KCC2 mod: 0.00691; Lmaj promast: -4.3; Diaph act CS: 1

Results for O=S(=O)(NC1CCCC1)c1ccc(S(=O)(=O)N(Cc2cccs2)CC2CCCO2)cc1 (stereo not given) ?
WT yeast gro inh: -3.2; ROMK primary: -3.13*; Diaphorase inh: 26.3; KCC2 mod: -1.06; Lmaj promast: 16.7; Diaph act CS: 0.7; ROMK retest: 0.0732

How did CC(C)c1cc(CN2CCN(Cc3ccc(F)c(F)c3)C(CCO)C2)[nH]n1 (stereo not given) do in these assays?
WT yeast gro inh: 3.4; ROMK primary: -1.35; Diaphorase inh: 16.7; KCC2 mod: -0.0077; Lmaj promast: 6.4; Diaph act CS: 0.8

How did CC1CC(C)CN(CCCNC(=O)c2csc3c2CCCC3)C1 (stereo not given) do in these assays?
WT yeast gro inh: 21.2; ROMK primary: -2.96*; Diaphorase inh: 16.5; KCC2 mod: -0.185; Lmaj promast: 92.5*; Diaph act CS: 0.8; ROMK retest: 0.0635*

Results for CC1CCN(C(=O)CSCC(=O)Nc2nc(-c3cccs3)cs2)CC1 ?
WT yeast gro inh: 7.6; Diaphorase inh: 23.5; KCC2 mod: 2.73; Lmaj promast: -5.7; Diaph act CS: 0.8; ROMK retest: 0.0651*

What do the screens show for `O=C(/C(=C/c1ccc(Cl)cc1)c1nc2ccccc2[nH]1)c1cccs1`?
WT yeast gro inh: 42.9; ROMK primary: -5.42*; Diaphorase inh: 4.0; KCC2 mod: -0.443; Lmaj promast: 100.5*; Diaph act CS: 1; ROMK retest: 0.0567*

Results for Fc1ccc(COc2ccc(Br)cc2CNCc2ccncc2)cc1 ?
WT yeast gro inh: 13.3; ROMK primary: -2.66*; Diaphorase inh: 10.6; Lmaj promast: 97.4*; Diaph act CS: 0.9; ROMK retest: 0.0628*

Results for O=C(CSc1nnc(Cc2cccs2)n1Cc1ccco1)Nc1ccc(Br)cc1 ?
ROMK primary: -2.92*; Diaphorase inh: 35.3; KCC2 mod: -0.513; Lmaj promast: 8.1; Diaph act CS: 0.6; ROMK retest: inconclusive

What do the screens show for `O=C1/C(=C\Nc2ccc(OC(F)(F)F)cc2)CCN1c1ncccn1`?
WT yeast gro inh: 3.4; ROMK primary: 2.94*; Diaphorase inh: 18.1; Lmaj promast: -1.8; Diaph act CS: 0.8; ROMK retest: 0.0832

How did CC(C)CC(=O)NC(=S)NNC(=O)c1ccc([N+](=O)[O-])cc1 do in these assays?
WT yeast gro inh: -0.8; Diaphorase inh: 42.3; KCC2 mod: 2.45; Lmaj promast: 18.1; Diaph act CS: 0.6

How did O=C(COC(=O)c1nc(Cl)ccc1Cl)Nc1ccc2c(c1)OCO2 do in these assays?
WT yeast gro inh: -13.0; ROMK primary: -1.7*; Diaphorase inh: 9.7; KCC2 mod: 0.0395; Lmaj promast: -4.9; Diaph act CS: 0.9; ROMK retest: 0.0796

How did O=C(C1=C[C@H](c2ccc(C(F)(F)F)cc2)C[C@H](OCc2ccc(CO)cc2)O1)N1CCN(Cc2ccc3c(c2)OCO3)CC1 do in these assays?
WT yeast gro inh: 48.5; Diaphorase inh: 33.6; KCC2 mod: 0.182; Lmaj promast: 45.0; Diaph act CS: 0.7

How did N#CC1=C(N)OC2=C(C(=O)CCC2)C1c1ccccc1 (stereo not given) do in these assays?
WT yeast gro inh: -7.6; Diaphorase inh: 7.7; KCC2 mod: 0.57; Lmaj promast: 4.6; Diaph act CS: 0.9

What do the screens show for `O=C(c1cccc(Cl)c1)N1CCN(c2ccccn2)CC1`?
WT yeast gro inh: 2.3; ROMK primary: 0.637; Diaphorase inh: 9.7; Lmaj promast: -3.6; Diaph act CS: 0.9

How did O=C(CCCn1cnc([N+](=O)[O-])n1)Nc1cccc(O)c1 do in these assays?
WT yeast gro inh: -16.4; ROMK primary: -0.239; Diaphorase inh: 0.3; KCC2 mod: 0.298; Lmaj promast: -7.4; Diaph act CS: 1

How did COc1cccc(N2CCN(c3ccc(S(=O)(=O)N4CCCC4)cc3)CC2)c1 do in these assays?
WT yeast gro inh: 16.6; ROMK primary: 0.649; Diaphorase inh: 22.6; Lmaj promast: 1.5; Diaph act CS: 0.8
